Source: ChEMBL document CHEMBL1122415, “Folate antagonists. 20. Synthesis and antitumor and antimalarial properties of trimetrexate and related 6-[(phenylamino)methyl]-2,4-quinazolinediamines” (1983)
Several values for one entry are separate records, joined by “and”; a condition that tells them apart may be missing. Equal values may be shown once.

Columns and labels:
Mus musculus [1] = species on record: Mus musculus; experiment: Daily dose required for 90% parasitaemia in trophozoite induced Plasmodium berghei in 21 mice; assay type: functional
How it was run: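 Oral suppressive test in mice against a normal drug-sensitive P. berghei strain. Drug given continuously in the diet for six consecutive days, with doses as free base equivalent. SD90 is the daily dose (mg/kg) giving 90% suppression of parasitemia versus control mice, estimated graphically on semilog paper.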

Plasmodium berghei [2] = experiment: Antimalarial effect against trophozoite-induced Plasmodium berghei in mice (Mus musculus) at 20 mg/kg subcutaneous dose; assay type: functional
L1210 [3] = experiment: Molar concentration required to reduce the number of L1210 cells by 50% after incubation for 2 days; assay type: functional, Mus musculus; conditions: read-out: ID50 (the source's name)
How it was run: (§1)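 L1210 leukemia cells in tissue culture exposed to drug for 2 days. ID50 is the molar concentration that reduces L1210 cell number by 50%. Mithramycin is the reference drug.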

Mus musculus [4] = experiment: Antimalarial effect against trophozoite-induced Plasmodium berghei in mice (Mus musculus) after subcutaneous administration dose of 80 mg/kg; 4 survived after 60 days of post infection; assay type: functional
Plasmodium berghei [5] = experiment: Antimalarial effect against trophozoite-induced Plasmodium berghei in mice (Mus musculus) at 80 mg/kg subcutaneous dose; assay type: functional
Plasmodium berghei [6] = experiment: Antimalarial effect against trophozoite-induced Plasmodium berghei in mice (Mus musculus) at 40 mg/kg subcutaneous dose; assay type: functional
Mus musculus [7] = experiment: (§2) Antimalarial effect against trophozoite-induced Plasmodium berghei in mice (Mus musculus) after subcutaneous administration dose of 20 mg/kg; assay type: functional
Mus musculus [8] = experiment: Antimalarial effect against trophozoite-induced Plasmodium berghei in mice (Mus musculus) after subcutaneous administration dose of 2.5 mg/kg; assay type: functional
Mus musculus [9] = experiment: Antimalarial effect against trophozoite-induced Plasmodium berghei in mice (Mus musculus) after subcutaneous administration dose of 10 mg/kg; assay type: functional; conditions: 10 mg/kg
Mus musculus [10] = experiment: as §2; assay type: functional; remark: listed apart in the source
L1210 [11] = experiment: Molar concentration required to reduce the number of L1210 cells by 50% after incubation for 2 days (exp 2; assay type: functional; conditions: Mus musculus, L1210, 48 h; read-out: ID50 (the source's name); how it was run: as §1
Mus musculus [12] = experiment: Antimalarial effect against trophozoite-induced Plasmodium berghei in mice (Mus musculus) after subcutaneous administration dose of 5 mg/kg; assay type: functional
Mus musculus [13] = experiment: Antimalarial effect against trophozoite-induced Plasmodium berghei in mice (Mus musculus) after subcutaneous administration dose of 40 mg/kg; assay type: functional; conditions: 40 mg/kg
Plasmodium berghei [14] = experiment: Antimalarial effect against trophozoite-induced Plasmodium berghei in mice (Mus musculus) at 320 mg/kg subcutaneous dose; assay type: functional
Plasmodium berghei [15] = experiment: Antimalarial effect against trophozoite-induced Plasmodium berghei in mice (Mus musculus) after subcutaneous dose of 10 mg/kg; assay type: functional
Plasmodium berghei [16] = experiment: Change in mean survival time of Trophozoite-induced Plasmodium berghei infected mice (Mus musculus) after 160 mg/kg subcutaneous dose; 60 days survival; assay type: functional
Mus musculus [17] = experiment: Antimalarial effect against trophozoite-induced Plasmodium berghei in mice (Mus musculus) after subcutaneous administration dose of 1.25 mg/kg; assay type: functional
Plasmodium berghei [18] = experiment: Antimalarial effect against trophozoite-induced Plasmodium berghei in mice (Mus musculus) at 5 mg/kg subcutaneous dose; assay type: functional
Plasmodium berghei [19] = experiment: Antimalarial effect against trophozoite-induced Plasmodium berghei in mice (Mus musculus) after subcutaneous dose of 160 mg/kg; assay type: functional
Mus musculus [20] = experiment: Antimalarial effect against trophozoite-induced Plasmodium berghei in mice (Mus musculus) after subcutaneous administration dose of 320 mg/kg; 3 survived after 60 days of postinfection; assay type: functional
Mus musculus [21] = experiment: Antimalarial effect against trophozoite-induced Plasmodium berghei in mice (Mus musculus) after subcutaneous administration dose of 160 mg/kg; 3 survived after 60 days of postinfection; assay type: functional; conditions: 160 mg/kg
Mus musculus [22] = experiment: Antimalarial effect against trophozoite-induced Plasmodium berghei in mice (Mus musculus) after subcutaneous administration dose of 80 mg/kg; 1 survived after 60 days of postinfection; assay type: functional
Mus musculus [23] = experiment: Antimalarial effect against trophozoite-induced Plasmodium berghei in mice (Mus musculus) after subcutaneous administration dose of 20 mg/kg; 2 survived after 60 days of postinfection; assay type: functional; conditions: 20 mg/kg

Compound | SD90 (Mus musculus [1]) | Delta MST (Plasmodium berghei [2]; 20 mg/kg) | IC50 (L1210 [3]; Mus musculus, L1210, 48 h) | IC50 (L1210 [3]) | Delta MST (Mus musculus [8]) | Delta MST (Plasmodium berghei [5]; 80 mg/kg) | Delta MST (Plasmodium berghei [6]; 40 mg/kg) | Delta MST (Mus musculus [17]) | Delta MST (Plasmodium berghei [18]) | other results
CC(=O)O.COc1cc(NCc2ccc3nc(N)nc(N)c3c2C)cc(OC)c1OC.O | 0.44 mg/kg/day | 12 days and 11.5 days and 7.1 days | 11 nM | 20 nM | – | – | – | – | – | Delta MST (Mus musculus [4]): 16.3 days and 14.7 days; Delta MST (Plasmodium berghei [5]): 30.8 days; Delta MST (Plasmodium berghei [6]): 14.7 days
CC(=O)O.Nc1nc(N)c2c(Cl)c(CNc3ccc(Cl)cc3)ccc2n1.O | – | – | – | – | 2.7 days | – | – | – | – | Delta MST (Mus musculus [7]): 16.9 days and 17.4 days; Delta MST (Mus musculus [9]): 6.9 days and 6.1 days; Delta MST (Mus musculus [10]): 16.9 days
CC(=O)O.Nc1nc(N)c2c(Cl)c(CNc3cccc(Br)c3)ccc2n1.O | – | – | 2.1 nM | – | 1.5 days | – | – | – | – | IC50 (L1210 [11]): 2.2 nM; Delta MST (Mus musculus [9]): 7.3 days and 7.5 days and 4.7 days; Delta MST (Mus musculus [10]; 20 mg/kg): 8.5 days and 8.3 days; Delta MST (Mus musculus [12]): 4.7 days; Delta MST (Mus musculus [13]): 11.3 days and 11.5 days and 11.7 days
CC(=O)O.Nc1nc(N)c2cc(CNc3ccc(Cl)c(C(F)(F)F)c3)ccc2n1.O.O | – | – | – | – | – | 27.2 days and 10.3 days | 10.5 days and 4.9 days | – | – | Delta MST (Plasmodium berghei [14]): 29.9 days; Delta MST (Plasmodium berghei [2]): 5.1 days; Delta MST (Plasmodium berghei [15]; 10 mg/kg): 4.9 days and 2.7 days; Delta MST (Plasmodium berghei [16]): 23.9 days
CC(=O)O.Cc1c(CNc2cccc(Br)c2)ccc2nc(N)nc(N)c12.O | 0.2 mg/kg/day | 12.6 days and 11.2 days and 7.7 days | 4.4 nM | 3.7 nM | – | 21.8 days and 9.2 days | 9.3 days and 11.2 days | 0.5 days | 7.7 days | –
CC(=O)O.Nc1nc(N)c2cc(CNc3cccc(Br)c3)ccc2n1 | 9 mg/kg/day | 1.5 days and 1.8 days | 86 nM | 71 nM | – | 8.8 days and 10.2 days and 3.6 days | – | – | – | Delta MST (Plasmodium berghei [14]; 320 mg/kg): 9.2 days and 9.8 days; Delta MST (Plasmodium berghei [19]): 9.2 days; Delta MST (Plasmodium berghei [15]): 0.4 days; Delta MST (Mus musculus [20]): 9.2 days; Delta MST (Plasmodium berghei [6]): 3.1 days
CC(=O)O.Nc1nc(N)c2cc(CNc3ccc(Cl)c(Cl)c3)ccc2n1.O.O | 0.92 mg/kg/day | – | – | 18 nM and 23 nM and 67 nM | – | – | 11.2 days and 5.8 days | – | – | Delta MST (Plasmodium berghei [2]): 5.8 days; Delta MST (Mus musculus [8]; 2.5 mg/kg): 0.4 days and 0.2 days; Delta MST (Plasmodium berghei [19]; 160 mg/kg): 18.8 days and 19.8 days; Delta MST (Plasmodium berghei [15]): 1.8 days; Delta MST (Mus musculus [21]): 11.8 days and 12.1 days; Delta MST (Mus musculus [22]): 11.8 days
CC(=O)O.Nc1nc(N)c2c(Cl)c(CNc3ccc(Cl)c(Cl)c3)ccc2n1.O | – | – | – | – | – | – | – | 2.9 days | 4.3 days | –
CC(=O)O.Nc1nc(N)c2cc(CNc3ccc(Cl)c4ccccc34)ccc2n1.O | – | – | 22 nM | 13 nM | 5.5 days | – | – | 1.7 days | 9.9 days | Delta MST (Mus musculus [23]): 11.9 days and 12.6 days and 12.9 days; Delta MST (Plasmodium berghei [15]; 10 mg/kg): 10.3 days and 10.5 days and 10.7 days
